Measured values reported in publication PMC10610910 (Science Advances, 2023).
Residue numbers refer to the chain shown, from its start. Numbers in names are those of the source. Entries after “also recorded” stand apart in the source; their conditions may differ. No end group written: not given here.

Assays:
[1] = molecular target: HSF2BP bound to BRME1-M (complex formed beforehand) (human) (UniProt O75031); assay: ITC
HSF2BP [2] = molecular target: T1, HSF2BP (Homo sapiens, UniProt O75031); assay: ITC, BRME1 peptides versus full-length HSF2BP; type: binding
T1 sequence (O75031 1-334): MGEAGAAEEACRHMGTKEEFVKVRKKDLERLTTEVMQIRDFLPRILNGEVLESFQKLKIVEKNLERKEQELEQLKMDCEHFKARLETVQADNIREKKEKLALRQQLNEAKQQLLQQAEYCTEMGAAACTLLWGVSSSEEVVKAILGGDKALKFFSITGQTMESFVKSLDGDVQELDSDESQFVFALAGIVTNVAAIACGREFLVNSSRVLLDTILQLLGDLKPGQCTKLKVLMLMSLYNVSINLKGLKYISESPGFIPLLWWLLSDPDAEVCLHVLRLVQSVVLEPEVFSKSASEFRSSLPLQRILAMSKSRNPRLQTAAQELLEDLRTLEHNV
Outline: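 Full-length HSF2BP was His-tagged and bacterially expressed (IPTG, 20°C overnight), TEV-cleaved and SEC-purified. Synthetic BRME1 peptides: N, residues 578–601; M, 602–641; C, 649–668. In 25 mM tris pH 7.5, 250 mM NaCl, 5 mM β-mercaptoethanol at 293 and 303 K, 8–13 μM HSF2BP in the cell was titrated with 80–130 μM peptide. Injections of 10 μl every 210 s; first 2-μl injection discarded. Run in duplicate, fitted for stoichiometry, constants and thermodynamics.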

[3] = tested on: interstrand crosslink repair (pICL) in Xenopus egg extract; assay: Cisplatin interstrand crosslink repair in Xenopus egg extract; type: biochemical; settings: HSF2BP 0.45 μM, peptide 1.35 μM
[4] = tested on: HR intermediates (X-arc) of pICL in Xenopus egg extract; type: biochemical; settings: HSF2BP 0.45 μM, peptide 1.35 μM
endogenous Xenopus BRCA2 [5] = assay: BRCA2 degradation during interstrand crosslink repair in Xenopus egg extract; type: biochemical; settings: HSF2BP 0.45 μM, peptide 1.35 μM; 5 to 120 min
HSF2BP [6] = molecular target: T1, HSF2BP; assay: Scanning force microscopy; type: physicochemical
Outline: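 HSF2BP was diluted 10,000-fold to 12 nM in 25 mM tris-HCl pH 7.5, 250 mM NaCl, 5 mM β-mercaptoethanol. It was deposited for 30 s on freshly cleaved mica, rinsed with water, dried under filtered air, and imaged in air by SFM. Particle volume distributions were obtained by kernel density analysis.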

[7] = tested on: complex formed by HSF2BP and BRCA2-HBD; assay: Negative-staining EM of ring-shaped HSF2BP-BRCA2-HBD complex; type: binding, human; settings: 2:1 mix of HSF2BP and BRCA2-HBD
HSF2BP + BRCA2-HBD = molecular target: T2, HSF2BP + BRCA2-HBD (Homo sapiens, UniProt O75031+P51587); assay: ITC, BRME1-M versus HSF2BP bound to BRCA2-HBD; type: binding; settings: 293 K
T2 sequence (O75031 1-334): T1 sequence (O75031 1-334)
T2 sequence (P51587 2291-2342 C2332T partner limits assumed): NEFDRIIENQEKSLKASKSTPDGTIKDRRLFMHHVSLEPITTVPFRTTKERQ

HSF2BP [8] = molecular target: T1, HSF2BP; assay: Mass photometry; type: physicochemical; settings: 25-100 nM
HSF2BP helix α1 = molecular target: T3, HSF2BP helix α1 (Homo sapiens, UniProt O75031); assay: ITC, BRME1-M versus HSF2BP helix α1 peptide; type: binding
T3 sequence (O75031 19-50 limits assumed): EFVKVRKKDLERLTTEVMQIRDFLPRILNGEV

crystal structure = molecular target: the molecule itself; assay: crystal structure
SEC-MALS = molecular target: the molecule itself; assay: SEC-MALS
HeLa cells = type: cell-based, human; settings: HeLa stably producing the protein; MMC, cisplatin, talazoparib
Outline: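 HeLa cells in DMEM with 10% fetal calf serum were stably co-transfected (PiggyBac) with GFP-HSF2BP and/or Flag-BRME1 variants, then selected with puromycin (1.5 μg/ml) and G418 (800 μg/ml) for 8 days; mixed populations were used. Seeded 100–1000 cells/well in technical duplicates, drugs added next day: MMC 2 h, cisplatin or talazoparib overnight. Coomassie-stained colonies counted on day 10.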

DNA = settings: ref [23]; cited from earlier work
[9] = tested on: interstrand crosslink repair (pICL) in Xenopus egg extract; settings: Xenopus and human HSF2BP, ref [24]; cited from earlier work
SEC-SAXS of free HSF2BP = type: physicochemical
Outline: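 Free HSF2BP was loaded at 6 mg/ml onto a BIOSEC 3 column in 25 mM tris-HCl pH 7.5, 250 mM NaCl, 5 mM β-mercaptoethanol, with synchrotron scattering recorded every second during elution. Curves across the elution peak were summed. P(r) was derived so that its Fourier transform fits the SAXS curve.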

[10] = SEC-MALS molecular mass / oligomeric state; type: physicochemical; settings: 25 mM tris-HCl pH 7.5, 250 mM NaCl, 5 mM β-mercaptoethanol, n = 2
endogenous Xenopus BRCA2 [11] = settings: Xenopus egg extract; ref [24]; cited from earlier work
[12] = SFM on mica, in air, HSF2BP at 12 nM

Molecule: BRCA2 fragment 2213–2342 (from UniProt P51587 2213-2342) (domain or fragment)
- dH [1]: -10.9 kcal/mol

Molecule: BRME1-C: synthetic peptide, human BRME1 residues 649 to 668 (PYPSKGPGNIPRGDPPWREL)
- binding to HSF2BP, in words (HSF2BP [2]; 30°C): does not bind HSF2BP
- effect on interstrand crosslink repair, in words [3]: no such effect
- effect on HR repair intermediates, in words [4]: no such effect

Molecule: EDATNVVRGLVIELSNLNRLIMGTHRDLEAFKRLNYRKTK [BRME1-M]
- effect on HSF2BP-induced BRCA2 degradation, in words (endogenous Xenopus BRCA2 [5]): completely abolished
- ΔG (HSF2BP [2]; 293 K): -10.6 kcal/mol
- ΔH (HSF2BP [2]; 293 K): -5.7 kcal/mol
- ─TΔS (HSF2BP [2]; 293 K): -4.90 kcal/mol
- ΔG (HSF2BP [2]; 303 K): -10.7 kcal/mol
- ΔH (HSF2BP [2]; 303 K): -8.2 kcal/mol
- ─TΔS (HSF2BP [2]; 303 K): -2.50 kcal/mol
- effect on HSF2BP-BRCA2-HBD oligomers, in words (HSF2BP [6]; SFM, HSF2BP:BRME1-M = 1:1): complete disappearance of the 24-nucleotide oligomer population
- effect on interstrand crosslink repair, in words [3]: reverted the inhibitory effect of HSF2BP on the interstrand crosslink repair reaction
- effect on ring-shaped complexes, in words [7]: near-complete disappearance of the large ring-shape complexes
- ΔG (HSF2BP + BRCA2-HBD; first of two lines): -10 kcal/mol
- ΔH (HSF2BP + BRCA2-HBD; first of two lines): -4.4 kcal/mol
- ─TΔS (HSF2BP + BRCA2-HBD; first of two lines): -5.60 kcal/mol
- ΔH (HSF2BP + BRCA2-HBD; second of two lines): -5.8 kcal/mol
- ─TΔS (HSF2BP + BRCA2-HBD; second of two lines): -4.40 kcal/mol
- effect on / state of HSF2BP oligomers, in words (HSF2BP [8]): the HSF2BP tetramer is dissociated into dimers; also recorded: disassembles the 24-nucleotide oligomer complexes, yielding to a mix between octamers, tetramers, and dimers; also recorded: caused disassembly of the ring-shaped complex and enrichment in double-octamers, octamers, and tetramers
- ΔH (HSF2BP helix α1; 293 K): -1.2 kcal/mol
- ─TΔS (HSF2BP helix α1; 293 K): -9.00 kcal/mol
- ΔH (HSF2BP helix α1; 303 K): -7.6 kcal/mol
- ─TΔS (HSF2BP helix α1; 303 K): -2.90 kcal/mol
- effect on HR repair intermediates, in words [4]: specifically suppressed the reduction in the formation of HR repair intermediates

Molecule: EFVKVRKKDLERLTTEVMQIRDFLPRILNGEV (peptide, UniProt O75031 19-50, looked up) [HSF2BP helix α1 peptide (residues 19 to 50)]
- stoichiometry N (crystal structure): 4

B1: HSF2BP H80A-R84A (natural protein, human, UniProt O75031 1-334, looked up)
chain: T1 sequence (O75031 1-334) with H80A, R84A
- stoichiometry N (SEC-MALS): 8
- effect on cell resistance to DNA damage, in words (HeLa cells): compromised cell survival as HSF2BP wild type

B2: HSF2BP: human HSF2BP, full-length wild type; GFP-HSF2BP in HeLa cells (protein)
chain: T1 sequence (O75031 1-334)
modifications: left off: His6, end not stated, cleaved
- affinity for DNA, in words (DNA): no detectable affinity for DNA
- effect on crosslink repair, in words [9]: inhibit replication-dependent restoration of the genetic information at the crosslink
- maximal distance (SEC-SAXS of free HSF2BP; P(r)): 250 Å
- molar mass (I(0)) (SEC-SAXS of free HSF2BP; protein ~50 to 60 μM, pH 7.5, 293.15 K): 156 ± 21 kDa
- particle volume, larger peak (HSF2BP [6]; [12]): ~190 nm^3
- particle volume, smaller peak (HSF2BP [6]; [12]): around 95 nm^3
- effect on cell resistance to DNA damage, in words (HeLa cells): sensitized cells to DNA damage
- apparent molar mass [10]: 136 ± 7 kDa
- effect on / state of HSF2BP oligomers, in words (HSF2BP [8]): at 25 nM, it is a mix of dimers and tetramers
- effect on BRCA2, in words (endogenous Xenopus BRCA2 [11]): leads to DNA crosslink-dependent proteasomal degradation of BRCA2
